From ChEMBL document CHEMBL2086304, “Synthesis and in vitro antimycobacterial and isocitrate lyase inhibition properties of novel 2-methoxy-2'-hydroxybenzanilides, their thioxo analogues and benzoxazoles” (Eur J Med Chem, 2012)
Converted amounts (≈) assume the structure as drawn.

Assays:
[1] = test system: Mycobacterium tuberculosis; test: Antimycobacterial activity against Mycobacterium tuberculosis 331/88 after 14 days by micromethod; assay type: functional; settings: 331/88, 336 h
In short: (§1)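 Inocula: M. tuberculosis My 331/88 at 10^-3 dilution, M. avium My 330/88 at 10^-5, M. kansasii My 235/80 and clinical isolate 6509/96 at 10^-4. Compounds added in DMSO at 1000 down to 0.5 (twofold series). Read at 14 and 21 days, plus 7 days for M. kansasii. MIC taken as lowest concentration inhibiting growth.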

[2] = test system: Mycobacterium tuberculosis; test: Antimycobacterial activity against Mycobacterium tuberculosis 331/88 after 21 days by micromethod; assay type: functional; settings: 331/88, 504 h; in short: as §1
Mycobacterium avium [3] = test: Antimycobacterial activity against isoniazid resistance Mycobacterium avium 330/88 after 14 days by micromethod; assay type: functional; settings: 330/88, 336 h; in short: as §1
Mycobacterium avium [4] = test: Antimycobacterial activity against isoniazid resistance Mycobacterium avium 330/88 after 21 days by micromethod; assay type: functional; settings: 330/88, 504 h; in short: as §1
Mycobacterium kansasii [5] = test: Antimycobacterial activity against Mycobacterium kansasii 6509/96 clinical isolate after 7 days by micromethod; assay type: functional; settings: 6509/96, 168 h; in short: as §1
Mycobacterium kansasii [6] = test: Antimycobacterial activity against isoniazid resistance Mycobacterium kansasii 225/80 after 14 days by micromethod; assay type: functional; settings: 225/80, 336 h
Mycobacterium kansasii [7] = test: Antimycobacterial activity against isoniazid resistance Mycobacterium kansasii 225/80 after 21 days by micromethod; assay type: functional; settings: 225/80, 504 h
Mycobacterium kansasii [8] = test: Antimycobacterial activity against Mycobacterium kansasii 6509/96 clinical isolate after 14 days by micromethod; assay type: functional; settings: 6509/96, 336 h; in short: as §1
Mycobacterium kansasii [9] = test: Antimycobacterial activity against Mycobacterium kansasii 6509/96 clinical isolate after 21 days by micromethod; assay type: functional; settings: 6509/96, 504 h; in short: as §1
[10] = target: T1, Isocitrate lyase (Mycobacterium tuberculosis) (UniProt P9WKK7); test: Inhibition of Mycobacterium tuberculosis H37Rv isocitrate lyase expressed in Escherichia coli HB101 at 10 umol/L
T1 sequence (whole entry): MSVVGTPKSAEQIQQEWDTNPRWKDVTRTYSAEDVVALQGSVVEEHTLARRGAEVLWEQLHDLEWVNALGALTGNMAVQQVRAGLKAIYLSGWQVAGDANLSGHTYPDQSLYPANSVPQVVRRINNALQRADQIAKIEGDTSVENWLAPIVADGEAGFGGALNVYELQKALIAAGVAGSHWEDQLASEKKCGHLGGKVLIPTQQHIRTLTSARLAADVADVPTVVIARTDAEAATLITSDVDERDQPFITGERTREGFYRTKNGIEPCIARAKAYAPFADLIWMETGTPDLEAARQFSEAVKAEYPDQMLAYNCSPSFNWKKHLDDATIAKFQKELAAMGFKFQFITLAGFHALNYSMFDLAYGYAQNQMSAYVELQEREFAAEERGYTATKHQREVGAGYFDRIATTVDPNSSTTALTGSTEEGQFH
In short: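 Isocitrate lyase assayed per Dixon–Kornberg in 96-well format. Buffer: 50 mmol/L KH2PO4, 4 mmol/L MgCl2, 4 mmol/L phenylhydrazine, 12 mmol/L cysteine, pH 7.0. Glyoxylate phenylhydrazone read at 324 nm. Compounds added in DMSO, with DMSO-alone inhibition subtracted.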

Mycobacterium kansasii [11] = test: Antimycobacterial activity against isoniazid resistance Mycobacterium kansasii 225/80 after 7 days by micromethod; assay type: functional; settings: 225/80, 168 h

Structure (SMILES)	MIC [1]	MIC [2]	MIC (Mycobacterium avium [3])	MIC (Mycobacterium avium [4])	MIC (Mycobacterium kansasii [5])	MIC (Mycobacterium kansasii [6])	MIC (Mycobacterium kansasii [7])	MIC (Mycobacterium kansasii [8])	MIC (Mycobacterium kansasii [9])	inhibition [10]	MIC (Mycobacterium kansasii [11])
COc1cc(Cl)ccc1C(=O)Nc1ccc(C(F)(F)F)cc1OC(=O)c1ccc(Cl)cc1OC	250 µM (≈ 129 µg/mL)	250 µM (≈ 129 µg/mL)	62.5 µM (≈ 32.1 µg/mL)	62.5 µM (≈ 32.1 µg/mL)	250 µM (≈ 129 µg/mL)	250 µM (≈ 129 µg/mL)	250 µM (≈ 129 µg/mL)	250 µM (≈ 129 µg/mL)	250 µM (≈ 129 µg/mL)	8%	–
COc1cc(Cl)ccc1C(=O)Nc1ccc(Cl)cc1OC(=O)c1ccc(Cl)cc1OC	4 µM (≈ 1.92 µg/mL)	8 µM (≈ 3.85 µg/mL)	62.5 µM (≈ 30 µg/mL)	62.5 µM (≈ 30 µg/mL)	8 µM (≈ 3.85 µg/mL)	32 µM (≈ 15.4 µg/mL)	125 µM (≈ 60.1 µg/mL)	16 µM (≈ 7.69 µg/mL)	62.5 µM (≈ 30 µg/mL)	0%	16 µM (≈ 7.69 µg/mL)
COc1cc(Cl)ccc1-c1nc2ccc(C(F)(F)F)cc2o1	250 µM (≈ 81.9 µg/mL)	250 µM (≈ 81.9 µg/mL)	125 µM (≈ 41 µg/mL)	125 µM (≈ 41 µg/mL)	250 µM (≈ 81.9 µg/mL)	250 µM (≈ 81.9 µg/mL)	250 µM (≈ 81.9 µg/mL)	250 µM (≈ 81.9 µg/mL)	250 µM (≈ 81.9 µg/mL)	0%	–
COc1cc(Cl)ccc1-c1nc2cc(Cl)c(Cl)cc2o1	250 µM (≈ 82.1 µg/mL)	250 µM (≈ 82.1 µg/mL)	250 µM (≈ 82.1 µg/mL)	500 µM (≈ 164 µg/mL)	250 µM (≈ 82.1 µg/mL)	250 µM (≈ 82.1 µg/mL)	250 µM (≈ 82.1 µg/mL)	250 µM (≈ 82.1 µg/mL)	250 µM (≈ 82.1 µg/mL)	0%	250 µM (≈ 82.1 µg/mL)
COc1ccc(Cl)cc1C(=O)Nc1cc(Cl)ccc1O	16 µM (≈ 4.99 µg/mL)	32 µM (≈ 9.99 µg/mL)	125 µM (≈ 39 µg/mL)	125 µM (≈ 39 µg/mL)	8 µM (≈ 2.5 µg/mL)	16 µM (≈ 4.99 µg/mL)	16 µM (≈ 4.99 µg/mL)	16 µM (≈ 4.99 µg/mL)	16 µM (≈ 4.99 µg/mL)	0%	4 µM (≈ 1.25 µg/mL)
COc1ccc(Cl)cc1C(=O)Nc1cc(Cl)c(Cl)cc1OC(=O)c1cc(Cl)ccc1OC	8 µM (≈ 4.12 µg/mL)	8 µM (≈ 4.12 µg/mL)	62.5 µM (≈ 32.2 µg/mL)	62.5 µM (≈ 32.2 µg/mL)	4 µM (≈ 2.06 µg/mL)	8 µM (≈ 4.12 µg/mL)	8 µM (≈ 4.12 µg/mL)	8 µM (≈ 4.12 µg/mL)	8 µM (≈ 4.12 µg/mL)	3%	4 µM (≈ 2.06 µg/mL)
COc1cc(Cl)ccc1-c1nc2ccc(Cl)cc2o1	125 µM (≈ 36.8 µg/mL)	125 µM (≈ 36.8 µg/mL)	62.5 µM (≈ 18.4 µg/mL)	62.5 µM (≈ 18.4 µg/mL)	62.5 µM (≈ 18.4 µg/mL)	62.5 µM (≈ 18.4 µg/mL)	62.5 µM (≈ 18.4 µg/mL)	62.5 µM (≈ 18.4 µg/mL)	62.5 µM (≈ 18.4 µg/mL)	0%	62.5 µM (≈ 18.4 µg/mL)
COc1cc(Cl)ccc1-c1nc2ccc(Br)cc2o1	125 µM (≈ 42.3 µg/mL)	125 µM (≈ 42.3 µg/mL)	125 µM (≈ 42.3 µg/mL)	125 µM (≈ 42.3 µg/mL)	125 µM (≈ 42.3 µg/mL)	125 µM (≈ 42.3 µg/mL)	125 µM (≈ 42.3 µg/mL)	125 µM (≈ 42.3 µg/mL)	125 µM (≈ 42.3 µg/mL)	0%	125 µM (≈ 42.3 µg/mL)
NNC(=O)c1ccncc1 [ISONIAZID]	0.5 µM (≈ 0.0686 µg/mL)	0.5 µM (≈ 0.0686 µg/mL)	> 250 µM	> 250 µM	4 µM (≈ 0.549 µg/mL)	> 250 µM	> 250 µM	4 µM (≈ 0.549 µg/mL)	4 µM (≈ 0.549 µg/mL)	–	> 250 µM
COc1ccc(Cl)cc1-c1nc2cc(Cl)c(Cl)cc2o1	125 µM (≈ 41.1 µg/mL)	125 µM (≈ 41.1 µg/mL)	125 µM (≈ 41.1 µg/mL)	125 µM (≈ 41.1 µg/mL)	125 µM (≈ 41.1 µg/mL)	125 µM (≈ 41.1 µg/mL)	125 µM (≈ 41.1 µg/mL)	125 µM (≈ 41.1 µg/mL)	125 µM (≈ 41.1 µg/mL)	4%	125 µM (≈ 41.1 µg/mL)
COc1ccc(Cl)cc1-c1nc2ccc(C(F)(F)F)cc2o1	62.5 µM (≈ 20.5 µg/mL)	62.5 µM (≈ 20.5 µg/mL)	250 µM (≈ 81.9 µg/mL)	250 µM (≈ 81.9 µg/mL)	62.5 µM (≈ 20.5 µg/mL)	250 µM (≈ 81.9 µg/mL)	250 µM (≈ 81.9 µg/mL)	62.5 µM (≈ 20.5 µg/mL)	62.5 µM (≈ 20.5 µg/mL)	0%	250 µM (≈ 81.9 µg/mL)
COc1ccc(Cl)cc1C(=O)Nc1ccc(C(F)(F)F)cc1OC(=O)c1cc(Cl)ccc1OC	250 µM (≈ 129 µg/mL)	250 µM (≈ 129 µg/mL)	62.5 µM (≈ 32.1 µg/mL)	62.5 µM (≈ 32.1 µg/mL)	8 µM (≈ 4.11 µg/mL)	8 µM (≈ 4.11 µg/mL)	16 µM (≈ 8.23 µg/mL)	8 µM (≈ 4.11 µg/mL)	8 µM (≈ 4.11 µg/mL)	9%	–
O=C(O)CC[N+](=O)[O-]	–	–	–	–	–	–	–	–	–	25%	–
